Results on 16 compounds are retold here after PubChem BioAssay.

SMILES strings stand for the structures. Unmarked numbers belong to inactive results. Records with an inconclusive call do not appear. Active and inactive are the calls of the source.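 The calls were made as follows, unless noted: active = cell viability at or below a set limit in both duplicate runs, the limit being the all-compound median minus 4 SD (cut at about 23% in these data, passing the limit was not always enough); inconclusive = no clear call, values can overlap the other calls; inactive = the rest.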

Experiment [1] can be described thus: S. cerevisiae growth inhibition in permissive medium (OD615), pilot counter-assay for S. cerevisiae lifespan shortening project, permissive growth control (AID 705;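 active = growth inhibition above 25% in both replicates, a cutoff set 3 SD above the mean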). Conditions: OD615, 24 h, at 10 µM, stronger effect = higher value. An outline of the steps: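 System: S. cerevisiae with engineered DeaD lifespan system / Measured by: absorbance (optical density) at 615 nm / Read-out: reduction in yeast growth (OD615) / Times: 4 h cell pre-growth, 24 h exposure at 30 °C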

Experiment [2] is described as follows: S. cerevisiae growth inhibition in restrictive medium, OD615, pilot screen, restrictive growth control, yeast lifespan reduction project (AID 706;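 active = growth inhibition above a set limit, 3 SD over mean compound inhibition, in both replicates, cut at about 43% in these data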;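 also: modified DeaD lifespan yeast strain shifted to restrictive glucose medium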). Conditions: OD615, 48 h, at 10 µM, stronger effect = higher value. The gist of the method:
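System: Engineered S. cerevisiae DeaD strain | Buffer or medium: Glucose-based CSMM-D restrictive medium | Schedule: 4 h pre-incubation, 48 h exposure at 30 °C | Technique: Optical density at 615 nm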

A short description of experiment [3]: doxorubicin toxicity protection in MRP-1 cells – H69AR cells, CellTiter-Glo, duplicate, MRP-1 activator project, pilot screen (AID 807;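 active = viability increase at or above a cutoff of the median across tested compounds plus 3 SD, cut at about 8.5% in these data, passing the limit was not always enough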;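 also: compound pretreatment 18-22 h then 72 h combined with doxorubicin; 0% = doxorubicin alone and 100% = vehicle without doxorubicin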). Conditions: H69AR viability with doxorubicin, CellTiter-Glo luminescence; at 10 µM; stronger effect = higher value. (In general: In ATP-based viability assays light output follows the ATP content of the culture.)
Experiment [4] is described as follows: viability of HCT116 without oncogenic beta-catenin – human colon tumor cells, pilot screen (AID 823).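 Also: 0% = wells killed by 20 µM Hyamine and 100% = untreated DMSO cell wells.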 Particulars: HCT116 beta-catenin knockout viability, CellTiter-Glo, 60 h; at 10 µM; stronger effect = lower value.
Experiment [5] in a line: viability of PTEN-null HCT116 cells – cell-based, HCT116 clonal line, CellTiter-Glo, pilot screen (AID 824;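 active = viability at or below 27.92% in each of two runs, the all-compound median minus 4 SD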;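 also: 0% = 20 µM Hyamine control and 100% = vehicle cell control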). Conditions: HCT116 PTEN-deleted viability, 60 h, at 10 µM, stronger effect = lower value.
A short description of experiment [6]: RAM pathway blockade in budding yeast – dse1pr::URA3 reporter, 5-FOA selection, pilot screen (AID 869;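 active = inhibition over a set limit, the all-compound mean plus 3 SD, in both replicate runs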;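 also: 0% = DMSO wells with no growth and 100% = 10 µM 1-NA-PP1 with full growth; RAM network block rescues cells from 5-FOA so hits raise OD615 growth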). Particulars: S. cerevisiae dse1pr::URA3 5-FOA growth, OD615, 2 d; at 10 µM; stronger effect = higher value; strain carries analog-sensitive mutant Cbk1 kinase.
The nature of experiment [7]: RAM signaling pathway blockade in yeast – S. cerevisiae, Pdr1DBD-CYC8 efflux-inhibited sensitized strain, primary screen (AID 1298;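 active = RAM network inhibition above 8.4% in each of two replicates, 3 SD over the compound average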;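 also: 0% = DMSO untreated cells without growth and 100% = 10 µM 1-NA-PP1 full growth; higher means more yeast growth rescued from 5-FOA killing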). Particulars: S. cerevisiae cbk1-as DSE1-URA3 strain, 5-FOA growth OD615, 2 d; at 50 µM; stronger effect = higher value.

For orientation: viability means a read-out of living cells in per cent, often relative to untreated cells. The inhibition is the drop in the measured response relative to a control, in per cent. Regarding `CC1CN(S(=O)(=O)c2ccc(C(=O)Nc3nnc(-c4ccc5c(c4)CCCC5)o3)cc2)CC(C)O1` (configuration not stated), the growth inhibition in experiment [1] is -19.1%; in experiment [2], 1.69%. Moreover, the viability increase in experiment [3] was -5.17%. In addition, the viability in experiment [4] was 21.1% (active); in experiment [5], 19.7% (active). The inhibition in experiment [6] is 1.67%. Also, in experiment [7], the RAM network inhibition was 5.1%.

With `CCOc1ccc(N2C(=O)CC(N3CCN(C4CCc5ccccc5C4)CC3)C2=O)cc1` (configuration not stated), the figures for the growth inhibition in experiment [1] and in experiment [2] were 2.08% and 0.34%, respectively. In addition, the viability increase in experiment [3] was -1.42%. Also, the viability in experiment [4] was 94.6%; in experiment [5], 93.1%. The inhibition in experiment [6] was 1.93%. Also, in experiment [7], the RAM network inhibition was 1.53%.

With `O=C(NCc1ccccn1)C1CCC(=O)N1C1CCCC1` (configuration not stated), the growth inhibition in experiment [1] was -0.9%; in experiment [2] it was 3.94%. The viability increase in experiment [3] was -0.45%. Besides, the viability in experiment [4] is 98.2%; in experiment [5], 98%. Besides, the inhibition in experiment [6] is 1.67%. In experiment [7], the RAM network inhibition was 4.67%.

For `O=C(NCCSCc1ccco1)c1ccc(CN2CCOCC2)cc1`, the growth inhibition in experiment [1] was -10.4%; in experiment [2], -27%. For the same compound, the viability increase in experiment [3] was -1.57%. The viability in experiment [4] was 101%; in experiment [5], 99.7%. Besides, in experiment [6], the inhibition was 1.59%. For the same compound, in experiment [7], the RAM network inhibition is 2.06%.

For the compound `COc1cc2c(cc1OC)C(COc1ccc3c(C)cc(=O)oc3c1)N(C(=O)c1ccco1)CC2` (configuration not stated), the growth inhibition is -1.62% in experiment [1] and -3.73% in experiment [2]. In experiment [3], the viability increase was -4.63%. Further, the viability in experiment [4] was 91.8%; in experiment [5], 87.8%. The inhibition in experiment [6] was 1.6%. Besides, the RAM network inhibition in experiment [7] is 4.74%.

In the case of `O=C(Cc1cccs1)N(Cc1ccco1)C1(C(=O)NC2CCCC2)CCCCC1`, the growth inhibition was -6.91% in experiment [1] and -9.26% in experiment [2]. The viability increase in experiment [3] is -5.17%. Moreover, the values for the viability in experiment [4] and in experiment [5] were 66.5% and 67.1%, respectively. In addition, in experiment [6], the inhibition was 0.86%. Moreover, in experiment [7], the RAM network inhibition is 6.21%.

For the compound `O=C(CN1C(=O)c2ccccc2S1(=O)=O)NC1CCCCCC1`, the growth inhibition is 2.58% in experiment [1] and -5% in experiment [2]. Also, the viability increase in experiment [3] was -1.02%. Further, the viability in experiment [4] was 102%; in experiment [5] it was 101%. Further, the inhibition in experiment [6] is 0.355%. Further, in experiment [7], the RAM network inhibition was 4.59%.

`O=C(NCc1ccco1)c1cc(S(=O)(=O)N2CCOCC2)ccc1Cl`: the growth inhibition in experiment [1] is -8.68%; in experiment [2] it was -8.34%. In addition, the viability increase in experiment [3] is -3.24%. Besides, the viability was 86.2% in experiment [4] and 95.2% in experiment [5]. Besides, in experiment [6], the inhibition was 3.05%. For the same compound, the RAM network inhibition in experiment [7] was 1.96%.

In the case of `CCc1cccc(C)c1NC(=O)CN1C(=O)c2ccccc2S1(=O)=O`, the growth inhibition in experiment [1] was -7.37%; in experiment [2] it was 1.46%. In addition, the viability increase in experiment [3] is -0.23%. Moreover, the viability was 98.3% in experiment [4] and 93.2% in experiment [5]. Moreover, the inhibition in experiment [6] is 0.955%. Also, the RAM network inhibition in experiment [7] is 4.79%.

Consider `COc1cc(-c2nnc(COc3ccc4cc(Br)ccc4c3)o2)cc(OC)c1OC`, for which the growth inhibition in experiment [1] was -10.6%; in experiment [2], -8.51%. Further, the viability increase in experiment [3] is 0.27%. Further, the viability in experiment [4] was 62.9%; in experiment [5] it was 46.7%. Also, the inhibition in experiment [6] was 0.505%. Moreover, the RAM network inhibition in experiment [7] is 3.67%.

Consider `C=CCn1c(SCC(=O)N2CCN(c3ccc(F)cc3)CC2)nnc1-c1ccco1`, for which the growth inhibition was 3.6% in experiment [1] and 1.48% in experiment [2]. Also, the viability increase in experiment [3] is -2.41%. Besides, the figures for the viability in experiment [4] and in experiment [5] were 60.7% and 73.1%, respectively. Further, the inhibition in experiment [6] is 1.71%. The RAM network inhibition in experiment [7] is 11.3%.

With `COc1ccc(OC)c(CNC(=O)CCc2nc(-c3cccs3)no2)c1`, the growth inhibition was 2.87% in experiment [1] and 11.3% in experiment [2]. Further, in experiment [3], the viability increase is -2.92%. Also, the viability is 98% in experiment [4] and 93.4% in experiment [5]. For the same compound, in experiment [6], the inhibition was 1.71%. Also, the RAM network inhibition in experiment [7] is 2.56%.

As to `Cc1cccc(Cn2c(SCCN3CCOCC3)nc3c2c(=O)n(C)c(=O)n3C)c1`, the growth inhibition in experiment [1] was 1.68%; in experiment [2], 1.63%. Besides, in experiment [3], the viability increase is -2.36%. Moreover, the viability in experiment [4] was 103%; in experiment [5], 91%. Moreover, the inhibition in experiment [6] was 0.9%. Moreover, the RAM network inhibition in experiment [7] is 5.93%.

`COc1cccc(C(c2sc3ncnn3c2O)N2CCN(C(=O)c3ccco3)CC2)c1` (configuration not stated): the growth inhibition was -11.1% in experiment [1] and -5.93% in experiment [2]. Further, the viability increase in experiment [3] is 0.76%. Moreover, the viability in experiment [4] was 104%; in experiment [5], 101%. Also, the inhibition in experiment [6] is 0.91%. In addition, in experiment [7], the RAM network inhibition was 2.1%.

As for `CC1Cc2nc(SCC(=O)OCc3ccccc3)n(C)c(=O)c2S1` (configuration not stated), the growth inhibition is 5.29% in experiment [1] and 1.86% in experiment [2]. Moreover, in experiment [3], the viability increase is -3.06%. In addition, the viability in experiment [4] was 102%; in experiment [5], 93.8%. For the same compound, in experiment [6], the inhibition is 0.69%. Further, the RAM network inhibition in experiment [7] is 6.68%.

In the case of `Cc1nc(CC(=O)c2c(C)cc(O)cc2O)cs1`, the growth inhibition is -12.2% in experiment [1] and 1.06% in experiment [2]. Further, in experiment [3], the viability increase is 2.92%. In addition, the viability in experiment [4] was 90.5%; in experiment [5], 95.9%. Further, the inhibition in experiment [6] is -0.335%. Also, the RAM network inhibition in experiment [7] is 1.48%.
